Most compounds without a hit are left out; they make up all but 2.6% or so of the library.
TDP2 absorb: blocks human TDP2 phosphodiesterase activity; recombinant TDP2, T5PNP hydrolysis, p-nitrophenol absorbance 415 nm; inhibition, % at 12.8 µM; hit rate 0.34% among 370,000;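 active means inhibition above the mean of all tested compounds plus 3 SD, set per campaign, cut at about 25% in these data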;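 further: 0% = DMSO with enzyme and 100% = buffer with substrate but no TDP2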
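Assay system: Recombinant human TDP2 | Quantity: 120 nM TDP2 per well | Incubation: 2 h at 37 °C | Signal: Epi absorbance | Evaluation: Percent inhibition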
Apaf-1 inh: human Apaf-1 inhibition; inhibition, % at 20 µM; hit rate 0.71% among 330,000; reconstituted apoptosome caspase-3 activity, DEVD-Rh110 fluorescence; active means inhibition of at least 40% at 20 µM;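 further: plate controls were DMSO wells for no effect and DEVD-CHO caspase inhibitor wells for full effect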
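System: Apoptosome proteins | Medium: Hepes pH 7.5 with detergent and BSA | Also added: Cytochrome c trigger plus (Z-DEVD)2-Rh110 caspase-3 substrate | Incubation: 30 min compound preincubation, 50 min activation, room temperature | Detection: Rhodamine 110 fluorescence at Ex 480/Em 540 nm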
GSTO1 counter: blocks human GSTO1 in RBBP9 counter-screen; recombinant GSTO1, activity-based probe fluorescence polarization; inhibition, % at 5.96 µM; hit rate 1.1% among 300,000; AID 1974;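 active means inhibition above the campaign mean inhibition plus 3 SD, cut at about 35% in these data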;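 further: 0% = GSTO1-1 with DMSO and 100% = wells lacking GSTO1-1 enzyme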
PAD4 FP inh: blocks human protein arginine deiminase 4. recombinant PAD4, RCA probe fluorescence polarization. inhibition, % at 6.36 µM. hit rate 0.41% among 330,000. AID 485272;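 active means percent inhibition above a cutoff equal to the mean of all tested compounds plus 3 SD, cut at about 15% in these data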;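 further: 0% = PAD4 with RCA probe and DMSO and 100% = probe without PAD4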
Target sequence (Q9UM07 whole entry, looked up): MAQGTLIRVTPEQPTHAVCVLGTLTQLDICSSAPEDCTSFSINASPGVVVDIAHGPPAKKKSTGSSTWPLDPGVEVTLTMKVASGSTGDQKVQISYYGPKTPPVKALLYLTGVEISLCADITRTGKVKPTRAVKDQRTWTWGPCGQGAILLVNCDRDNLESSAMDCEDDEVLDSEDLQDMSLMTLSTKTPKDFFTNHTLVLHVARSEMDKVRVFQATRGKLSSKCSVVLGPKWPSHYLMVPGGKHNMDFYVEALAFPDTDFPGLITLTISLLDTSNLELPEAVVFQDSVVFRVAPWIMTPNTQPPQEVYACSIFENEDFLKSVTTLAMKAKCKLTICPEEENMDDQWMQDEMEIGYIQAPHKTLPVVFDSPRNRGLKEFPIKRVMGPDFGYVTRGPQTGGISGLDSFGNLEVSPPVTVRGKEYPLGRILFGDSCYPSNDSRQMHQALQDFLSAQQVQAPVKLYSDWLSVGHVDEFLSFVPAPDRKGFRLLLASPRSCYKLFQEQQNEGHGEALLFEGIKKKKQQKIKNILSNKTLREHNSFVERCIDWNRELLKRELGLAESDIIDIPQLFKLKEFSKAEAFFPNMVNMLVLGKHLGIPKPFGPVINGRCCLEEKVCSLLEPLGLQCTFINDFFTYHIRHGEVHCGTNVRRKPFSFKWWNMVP
PRMT1 inh: blocks human protein arginine methyltransferase 1; inhibition, % at 2.79 µM; hit rate 1.3% among 370,000; Q99873; recombinant PRMT1, activity-based probe fluorescence polarization;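 active means inhibition above about 21% made by adding two undisclosed values, limit read from the data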
Apaf-1 inh conf: Apaf-1 inhibition, single-dose confirmed | shares compounds with Apaf-1 inh | reconstituted apoptosome, caspase-3 DEVD-Rh110 fluorescence | inhibition, % at 20 µM | hit rate 25% among 1,800;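 active means mean inhibition of at least 40% at 20 µM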;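 further: plate controls were DMSO wells for no effect and DEVD-CHO caspase inhibitor control wells for full effect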
Rh110 interf inh: counter-screen for Apaf-1 inhibitors: fluorescence interference | shares compounds with Apaf-1 inh | Rh110 fluorescence interference, quenched caspase reaction | activation (fluorescence interference), % at 20 µM | 1,800 tested, under 10 active;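 active means signal rise of 40% or more at 20 µM, treated as a fluorescence artifact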
Fluor interf inh: Apaf-1 inhibitor counter-screen fluorescence artifact | shares compounds with Apaf-1 inh | fluorescence interference counterscreen, Apaf-1 assay format | IC50, µM | 460 tested, under 10 active | AID 588538; call rule not given here
* hit, by the source's call; . = no result given.

SMILES | TDP2 absorb | Apaf-1 inh | GSTO1 counter | PAD4 FP inh | PRMT1 inh | Apaf-1 inh conf | Rh110 interf inh | others
COc1ccc(-n2c(N)c(C(=O)NCc3ccco3)c3nc4ccccc4nc32)c(OC)c1 | 0 | 65* | 37* | 1 | 5 | 16 | 0
CC(CCc1ccccc1)NC(=O)CN1CCOc2ccccc21 (stereo unspecified) | 0 | 10 | 6 | 1 | 3 | . | .
C1CCc2nc3c(nc2C1)CCCC3 | -5 | -8 | 10 | 3 | 2 | . | .
CC(C)(C)c1ccc(OCCOc2ccc(C(C)(C)C)cc2NC=O)c(NC=O)c1 | -10 | 41* | -8 | 8 | 0 | 35 | 6
COc1ccc(-c2cc(C3CCN(c4cc(Cl)nc(N)n4)CC3)[nH]n2)cc1 | 1 | 30 | -21 | 2 | -5 | . | .
c1ccc2c(c1)Sc1cnccc1N2CC1CO1 (stereo unspecified) | 1 | . | . | . | 7 | . | .
COc1cc(/C=N/NC(=O)Nc2ccccc2)ccc1OC(C)=O | 5 | 2 | 2 | -1 | -1 | . | .
CCN1CCN(c2ccc(S(=O)(=O)N3CCCCC3)cc2NC(=O)COc2ccc(Cl)c(C)c2)CC1 | 6 | 45* | -8 | 5 | -1 | 11 | 4
COC(CNC(=O)c1ccc2c3c(onc13)-c1ccccc1C2=O)OC | 4 | 73* | 34 | -10 | 10 | 57* | 10 | Fluor interf inh=>100
COc1cccc(Nc2c(Nc3cccc(OC)c3)c(=O)c2=O)c1 | 15 | 0 | 1 | -1 | -3 | . | .
O=C1Cc2ccccc2C(=O)N1CCc1ccccc1 | -4 | 79* | 25 | -21 | -7 | 95* | 5 | Fluor interf inh=>100
COc1ccc(CN(CCN(C)C)c2ccccn2)cc1 | -3 | 6 | -6 | -5 | 0 | . | .
CC(=O)Oc1ccc(N(C(C)=O)S(=O)(=O)c2cccs2)cc1 | 7 | -11 | 0 | -1 | 2 | . | .
COc1ccc(SC[C@H](C)CN2CC[C@H](NC(=O)OCc3ccccc3)CCC2=O)cc1 | -5 | 70* | . | -4 | 11 | 20 | -1
COc1ccc(CC(=O)Nc2ccc(C(N)=O)cc2)cc1 | 3 | -30 | 7 | -1 | 8 | . | .
CCN1CCc2c(sc(NC(=O)c3ccc(C(=O)c4ccccc4)cc3)c2C(N)=O)C1 | -5 | 44* | -35 | -5 | 3 | 21 | 10
CSc1ccc(C(=S)N2CCN(C)CC2)cc1 | 19 | -26 | 3 | -5 | 19 | . | .
O=C1Nc2ccccc2C1=NN1CCCCCC1 | -2 | . | . | . | 1 | . | .
CCOC(=O)C(CNc1ccc(O)cc1)NC(=O)c1ccccc1 (stereo unspecified) | 13 | . | . | . | 21 | . | .
Cc1ccc[n+](CC(=O)Nc2cccc([N+](=O)[O-])c2)c1 | 1 | -17 | 2 | 2 | -2 | . | .
COc1ccccc1NC(=S)Nc1cccc2cnccc12 | 2 | 97* | 8 | -14 | 7 | 10 | 3
Cc1nc(C(=O)NNC(=O)Nc2ccccc2)cs1 | 1 | 57* | -2 | -2 | 1 | 16 | 12
Cc1cccc(NC(=O)CN2C(=O)CCSc3ccccc32)c1C | -17 | . | . | . | -3 | . | .
CCN(CC)C1=CC2=CC(=C(C#N)C#N)CCC2CC1 (stereo unspecified) | 12 | -141 | -10 | 10 | -57 | . | .
Cc1cc2oc3cc(NCCC4CCCN4C)ccc3c(=O)c2cc1C (stereo unspecified) | 4 | 44* | -136 | -2 | -3 | 9 | 17
SMILES | TDP2 absorb | Apaf-1 inh | GSTO1 counter | PAD4 FP inh | PRMT1 inh | Apaf-1 inh conf | Rh110 interf inh | others
O=C(O)CC(c1ccccc1)N1C(=O)c2ccccc2C1=O (stereo unspecified) | -9 | -7 | -2 | 1 | 6 | . | .
O=C(Nc1ccc(Br)cc1)Nc1cnccn1 | 5 | 8 | . | . | -6 | . | .
O=C(O)C(Cc1c[nH]c2ccccc12)NS(=O)(=O)c1ccc2ccccc2c1 (stereo unspecified) | -4 | -8 | 4 | -3 | -4 | . | .
COc1ccc(C(=O)COC(=O)CCCN=C2NS(=O)(=O)c3ccccc32)c(OC)c1 | -4 | 51* | -8 | -4 | 0 | 9 | 1
CCCCCc1ccc(OCCC[n+]2ccccc2)c(CCCCC)c1 | -13 | 66* | 3 | 6 | -3 | 40* | 14 | Fluor interf inh=>100
CCc1ccccc1OCC(=O)Nc1ccc(N2CCCC2)cc1C | -3 | 43* | . | . | -1 | 26 | 4
O=C(NC1CC1)C1=C[C@H](c2ccc(C(F)(F)F)cc2)C[C@H](OCCCCO)O1 | 1 | 50* | -5 | -3 | -6 | 4 | 9
CCCCOCCCNC(=O)C[C@H]1C[C@@]2(C(=O)OC)C(=C[C@H](C(C)C)O[C@@H]2C2CC2)N(CCC2=CCCCC2)C1=O | -9 | . | . | . | 6 | . | .
O=C(C[C@H]1C[C@H](C(=O)N2CCOCC2)[C@@]2(CCC3CCCC3)c3[nH]c4cc(-c5ccco5)ccc4c3CCN2C1=O)NCCN1CCOCC1 | -8 | 36 | . | 1 | 1 | . | .
CC(C)N(C(=O)[C@H]1C[C@H](CC(=O)NCCCN(C)C)C(=O)N2CCc3c([nH]c4cc(-c5ccco5)ccc34)[C@]12C)C(C)C | -2 | 52* | . | 3 | -2 | 4 | 2
CC(=O)N(c1ccccc1)C1CCCC1 | 7 | -2 | 0 | 1 | -1 | . | .
CCNC(=O)N(C)c1c(CC)nc2ccc(C(=O)N3CCN(S(=O)(=O)CC)CC3)cn12 | 0 | . | . | . | 0 | . | .
CC(C)(C)[C@H](NC(=O)c1cc(Cl)cc(Cl)c1)C(=O)N1CCC[C@H]1C(=O)N[C@H](C#N)CC(=O)O | 8 | . | . | . | 3 | . | .
CCCCCCC(=O)Nc1nc(C)c(-c2csc(Nc3cc(OC)ccc3OC)n2)s1 | -5 | 49* | 6 | -3 | 2 | -10 | 4
Nc1ccccc1N=Nc1ccccc1N | 23 | 9 | 15 | -5 | 4 | . | .
CCOC(=O)CNCCC(=O)c1ccc(Br)cc1 | 0 | 58* | -2 | -4 | 17 | 9 | 1
CCOc1cc(/C=C/c2nc3cc(C)c(C)cc3s2)ccc1OCC(=O)N1CCOCC1 | 8 | 45* | -16 | 1 | -2 | 17 | -15
Cc1cc(N2CCCC2)ccc1NC(=O)COc1ccccc1 | -3 | 52* | . | . | 1 | 19 | -2
CC(C)(C)c1ccc(S(=O)(=O)N2CCCC(C(=O)NCCN3CCC(Cc4ccccc4)CC3)C2)cc1 (stereo unspecified) | 5 | . | . | . | 3 | . | .
